In the library only some 3.6% were active in any assay of this set; here they are far more common.
ZTA DNA inh = blocks Epstein-Barr virus ZTA, an EBNA-1 counter-screen; hit rate 0.15% among 320,000; P03206; ZTA-DNA binding, fluorescence polarization; inhibition, % at 11 µM; in the data active means inhibition above about 33%
Target sequence (P03206 whole entry, looked up): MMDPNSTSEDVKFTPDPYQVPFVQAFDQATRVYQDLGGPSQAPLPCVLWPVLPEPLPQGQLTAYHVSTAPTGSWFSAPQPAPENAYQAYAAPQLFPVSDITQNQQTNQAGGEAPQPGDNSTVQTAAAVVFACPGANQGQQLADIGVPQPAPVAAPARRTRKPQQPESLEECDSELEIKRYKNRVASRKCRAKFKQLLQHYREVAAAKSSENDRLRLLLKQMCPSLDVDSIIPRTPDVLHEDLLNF
FID counter = displaces DNA intercalator in HCV helicase counter-screen | inhibition, % at 7.9 µM | hit rate 0.17% among 290,000 | DNA fluorescent intercalator displacement, fluorescence; in the data active means inhibition above about 37%;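 further: 0% = vehicle and 100% = reference compound; higher means more ethidium bromide displaced from hairpin DNA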
FGF22 binding = binders of recombinant human FGF22 by thermal shift. activity (Tm shift, normalised), % at 9.99 µM. hit rate 1.5% among 340,000. Q9HCT0. SYPRO orange fluorescence; percent of sucrose octasulfate shift, DMSO zero;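 active means mean Tm shift, scaled 0 neutral to 100 positive control, at about 1.3% or above, every replicate too, limit read from the data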
Target sequence (Q9HCT0 whole entry, looked up): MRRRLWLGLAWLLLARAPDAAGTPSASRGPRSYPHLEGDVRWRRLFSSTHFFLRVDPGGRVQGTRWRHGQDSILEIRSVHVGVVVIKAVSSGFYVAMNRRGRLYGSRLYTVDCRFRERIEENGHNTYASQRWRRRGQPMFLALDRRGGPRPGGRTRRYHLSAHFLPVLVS
NS3 helicase inh = HCV NS3 helicase inhibition. hit rate 0.56% among 290,000. AID 1800. NS3 helicase DNA unwinding, Cy5 molecular beacon fluorescence. inhibition, % at 10.9 µM;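 active means inhibition above the mean of all tested compounds plus 3 SD, set per campaign, cut at about 35% in these data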;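 further: 0% = DMSO wells and 100% = thioflavine S control wells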
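Compound dosing – single dose, 10.9 µM nominal final, DMSO 0.8% final · System – NS3 helicase fragment of HCV · Buffer or medium – MOPS pH 6.5, MgCl2, DTT, Tween20, BSA · Signal – Cy5 beacon fluorescence read at start and 1 h · Also added – annealed dual-labelled DNA beacon duplex, ATP-started · Schedule – 1 h at 25 °C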
GRIN3A LBD mod = modulates the human NR3A ligand-binding domain. NR3A LBD differential scanning fluorimetry, Tm shift; 0% = protein alone, 100% = glycine-bound protein. Tm shift relative to glycine control, % at 25 µM. hit rate 2.5% among 340,000;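 active means melting temperature shift of at least 10% of the positive control shift, at one fixed dose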
EBNA-1 inhibitor = blocks EBNA-1 binding to DNA | hit rate 0.34% among 300,000 | EBNA-1 DNA binding, fluorescence polarization | inhibition, % at 14.8 µM; in the data active means inhibition above about 28%
Starred values were filed as active, the others as inactive.

For COc1cccc(C(=O)Nc2ccc3c(c2)C(=O)N(C)C[C@@H](OC)[C@H](C)CN(CC2CC2)[C@H](C)CO3)c1 the results were FGF22 binding 0.1.
Screening CN(CCC#N)c1ccc(C=C(C#N)c2ccc(Br)cc2)cc1 returned FGF22 binding 44.2*.
Cc1ccc(C(=O)O/N=C(\N)c2ccc(Br)cc2)cc1C was read as ZTA DNA inh -11.3, FID counter -0.9, NS3 helicase inh 4.8, GRIN3A LBD mod 7.0 and EBNA-1 inhibitor 3.9.
For O=C(N[C@H]1c2ccccc2C[C@H]1O)C1=C[C@H](c2coc3ccccc3c2=O)C[C@H](OCCCCO)O1 the results were FGF22 binding -0.1.
Screening Cc1ccccc1S(=O)(=O)NC1OC(=O)C(Oc2ccccc2)=C1Br (stereo not given) returned ZTA DNA inh 0.5, FID counter 4.3, FGF22 binding 43.0*, NS3 helicase inh 12.3, GRIN3A LBD mod 1.9 and EBNA-1 inhibitor 3.9.
`Cc1cc(C([O-])=C(C(=S)Nc2ccccc2)[n+]2ccccc2)c(C)n1-c1ccccc1` gave FGF22 binding 0.1 and GRIN3A LBD mod -4.0.
For C[C@@H]1CN([C@@H](C)CO)C(=O)c2cccc(NS(C)(=O)=O)c2O[C@@H]1CN(C)Cc1ccc2c(c1)OCO2 the results were FGF22 binding -0.6.
CC(C)OCCCNC(=O)Cc1ccc(F)cc1 was read as ZTA DNA inh -6.6, FID counter 0.8, FGF22 binding 43.3*, NS3 helicase inh 6.0, GRIN3A LBD mod 0.1 and EBNA-1 inhibitor 2.6.
For Cc1ccc(CNC(=O)c2ccc(N(C)C)cc2)cc1 the results were ZTA DNA inh 7.1, FID counter -5.2, FGF22 binding -0.1, NS3 helicase inh 1.1, GRIN3A LBD mod -1.4 and EBNA-1 inhibitor -5.2.
COCCN1Cc2cccc(C(=O)Nc3ccc(-c4nc5ccccc5[nH]4)cc3)c2C1=O was read as ZTA DNA inh -7.2, FID counter -3.3, NS3 helicase inh -0.5, GRIN3A LBD mod 3.0 and EBNA-1 inhibitor 5.3.
Screening COC(=O)c1ccc(-n2nnnc2SCC(=O)N2CCCCC2)cc1 returned ZTA DNA inh 22.1, FID counter -5.0, NS3 helicase inh -2.0, GRIN3A LBD mod 37.4* and EBNA-1 inhibitor 9.1.
CC(=O)c1ccc(NC(=S)N2CCN(c3cccc(Cl)c3)CC2)cc1 was read as ZTA DNA inh 25.7, FID counter 0.1, FGF22 binding 0.1, NS3 helicase inh 8.3, GRIN3A LBD mod 0.0 and EBNA-1 inhibitor -9.2.
CCC(=O)Nc1ccc2c(c1)C(=O)N(C)C[C@@H](OC)[C@H](C)CN(Cc1ccccc1)[C@@H](C)CO2 was read as FGF22 binding -0.1.
Screening O=C(c1ccc(S(=O)(=O)Nc2cccc(C(F)(F)F)c2)cc1)N1CCC1 returned ZTA DNA inh 9.3, FID counter -25.1, FGF22 binding -0.3, NS3 helicase inh -5.6, GRIN3A LBD mod 15.5* and EBNA-1 inhibitor 3.2.
Nc1nc2nonc2nc1N1CCCCC1 was read as ZTA DNA inh -3.5, FID counter -2.3, NS3 helicase inh -3.6, GRIN3A LBD mod 15.1* and EBNA-1 inhibitor 2.3.
For COc1cc(OC)c(NC(=S)Nc2cc(Cl)cc(Cl)c2)cc1Cl the results were ZTA DNA inh 3.2, FID counter 2.4, FGF22 binding 0.0, NS3 helicase inh -4.6, GRIN3A LBD mod 26.7* and EBNA-1 inhibitor 5.5.
Cc1ccc(NC(=O)/C=C/c2ccc([N+](=O)[O-])s2)cc1 was read as ZTA DNA inh 20.3, FID counter 2.2, NS3 helicase inh 0.3, GRIN3A LBD mod -5.9 and EBNA-1 inhibitor 12.0.
For Cc1ccc(NC(=O)c2cc(-c3ccccc3O)n[nH]2)cc1Cl the results were FID counter -4.6, FGF22 binding 0.2, NS3 helicase inh -3.5 and GRIN3A LBD mod 26.2*.
`Cc1c(C(=O)Nc2ccc(F)c(F)c2)oc2ccc(S(=O)(=O)N3CCCCC3)cc12` gave ZTA DNA inh 3.7, FID counter -2.9, FGF22 binding 0.3, NS3 helicase inh 0.9, GRIN3A LBD mod 31.4* and EBNA-1 inhibitor 3.2.
Screening CC1CCCCC12NC(=O)N(CC(=O)Nc1ccc(S(=O)(=O)N3CCOCC3)cc1)C2=O (stereo not given) returned ZTA DNA inh 8.8, FID counter -7.1, NS3 helicase inh -2.9, GRIN3A LBD mod 0.4 and EBNA-1 inhibitor 7.0.
`C=CCn1cc(CN2CCC(C(=O)Nc3cccc(-c4cccc(F)c4)c3)CC2)c(C)n1` gave ZTA DNA inh 8.4, FID counter 19.9, FGF22 binding 0.1, NS3 helicase inh -73.0, GRIN3A LBD mod -0.8 and EBNA-1 inhibitor 10.9.
Cc1ccc(S(=O)(=O)Nc2ccc3c(c2)CC(=O)N([C@H](C)CO)C[C@@H](C)[C@@H](CN(C)Cc2ccc(C(=O)Nc4ccccc4N)cc2)O3)cc1 was read as FGF22 binding -0.3.
For O=C(Nc1ccc(Cl)c(Cl)c1)Nc1nc(-c2ccccc2)cs1 the results were ZTA DNA inh 5.1, FID counter 2.5, NS3 helicase inh 1.6, GRIN3A LBD mod 159.9* and EBNA-1 inhibitor 3.0.
Screening O=C(NCc1ccccc1F)c1ccc(S(=O)(=O)Nc2cccc(C(F)(F)F)c2)cc1 returned ZTA DNA inh 14.0, FID counter -11.0, NS3 helicase inh -11.8, GRIN3A LBD mod 26.6* and EBNA-1 inhibitor 13.4.
Screening CC(C)Cc1nn2c(N)c(/C=C3\C=Nc4ccccc43)c(=O)nc2s1 returned ZTA DNA inh -10.2, FID counter -6.0, FGF22 binding 1.5*, NS3 helicase inh 9.2, GRIN3A LBD mod 1.9 and EBNA-1 inhibitor -4.1.
For Oc1ccc(/C(Cc2ccc3ccccc3n2)=N\Nc2ccccc2)c(O)c1 the results were ZTA DNA inh -8.8, FID counter -15.6, FGF22 binding 0.2, NS3 helicase inh 7.2, GRIN3A LBD mod -2.6 and EBNA-1 inhibitor 1.4.
Screening Cc1ccc(NC(=O)c2ccc3c(c2)OCO3)cc1Cl returned ZTA DNA inh 4.4, FID counter 1.7, FGF22 binding 0.1, NS3 helicase inh 0.4, GRIN3A LBD mod 16.9* and EBNA-1 inhibitor -9.1.
CCOC(=O)c1snc(-c2ccc(F)cc2)c1N was read as ZTA DNA inh -2.2, FID counter 3.0, NS3 helicase inh 2.9, GRIN3A LBD mod 14.2* and EBNA-1 inhibitor -2.0.
CCCC#Cc1cnc2c(c1)C(=O)N([C@H](C)CO)C[C@@H](C)[C@@H](CN(C)C(=O)C1CCC1)O2 was read as FGF22 binding -0.1.
Screening COc1ccc2c(c1)[N+](C)(C)C(C)(C)C=C2C returned ZTA DNA inh 5.7, FID counter -3.5, FGF22 binding 43.2*, NS3 helicase inh 9.2, GRIN3A LBD mod 2.8 and EBNA-1 inhibitor 3.4.
CCC(=O)N1CC2(CN(C(=O)Nc3ccc(F)cc3)C2)c2c([nH]c3cc(OC)ccc23)[C@@H]1CO was read as FGF22 binding -0.4.
